Experimental data taken from ChEMBL document CHEMBL3621107, “Ring fusion strategy for synthesis and lead optimization of sulfur-substituted anthra[1,2-c][1,2,5]thiadiazole-6,11-dione derivatives as promising scaffold of antitumor agents” (Eur J Med Chem, 2015).

Tests used:
Format in all cases: functional
[1] = Cytotoxicity against human leukemia cells assessed as growth inhibition after 48 hrs by SRB assay; conditions: Leukemia cell
Procedure, shortened: (§1)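 Values come from the NCI-60 five-dose panel (0.01–100 µM). The subpanel MID is the mean GI50 over the lines of that tumour subpanel. The selectivity ratio is the full-panel MID divided by the subpanel MID; 3–6 is rated moderate and >6 high.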

[2] = system: MDA-MB-231; test: Cytotoxicity against human MDA-MB-231 cells after 48 hrs by SRB assay; conditions: MDA-MB-231, 48 h
Procedure, shortened: (§2)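 Second-stage NCI-60 panel run by the NCI Developmental Therapeutics Program, covering nine tumour subpanels. Five concentrations were tested: 0.01, 0.1, 1, 10 and 100 μM. Percentage growth at each level was plotted against log10 drug concentration. GI50, TGI and LC50 were read from these dose-response curves. Subpanel MID values were divided into the full-panel MID to give selectivity ratios.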

[3] = system: ACHN; test: Cytotoxicity against human ACHN cells after 48 hrs by SRB assay
Procedure, shortened: (§3)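 NCI-60 human tumour cell panel screen, second stage, run by the NCI Developmental Therapeutics Program. Compounds were tested at five concentrations (0.01, 0.1, 1, 10 and 100 μM). Percentage growth was plotted against log10 concentration for each cell line. GI50, TGI and LC50 were taken from these dose-response curves.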

[4] = system: U-251; test: Cytotoxicity against human U251 cells after 48 hrs by SRB assay; conditions: U-251, 48 h
Procedure, shortened: (§4)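 NCI-60 five-dose study run by NCI DTP at 0.01, 0.1, 1, 10 and 100 µM. Percentage growth at each level was plotted against log10 concentration for each line, and GI50, TGI and LC50 were read from the dose-response curves.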

[5] = Cytotoxicity against human colon cancer cells assessed as growth inhibition after 48 hrs by SRB assay; conditions: Cancer cell lines; procedure, shortened: as §1
[6] = system: UACC-62; test: Cytotoxicity against human UACC62 cells after 48 hrs by SRB assay; conditions: UACC-62, 48 h; procedure, shortened: as §4
[7] = system: NCI-H460; test: Cytotoxicity against human NCI-H460 cells after 48 hrs by SRB assay; conditions: NCI-H460, 48 h; procedure, shortened: as §2
[8] = system: A549; test: Cytotoxicity against human A549 cells after 48 hrs by SRB assay; conditions: A549, 48 h; procedure, shortened: as §3
[9] = system: CCRF-CEM; test: Cytotoxicity against human CCRF-CEM cells after 48 hrs by SRB assay; procedure, shortened: as §3
[10] = Cytotoxicity against human prostate cancer cells assessed as growth inhibition after 48 hrs by SRB assay; conditions: Cancer cell lines; procedure, shortened: as §1
[11] = Cytotoxicity against human Hs578T cells after 48 hrs by SRB assay; conditions: Hs-578T; procedure, shortened: as §3
[12] = system: SW-620; test: Cytotoxicity against human SW620 cells after 48 hrs by SRB assay; conditions: SW-620, 48 h; procedure, shortened: as §4
[13] = system: HCT-15; test: Cytotoxicity against human HCT15 cells after 48 hrs by SRB assay; conditions: HCT-15, 48 h; procedure, shortened: as §3
[14] = Cytotoxicity against human non-small cell lung cancer cells assessed as growth inhibition after 48 hrs by SRB assay; conditions: Cancer cell lines; procedure, shortened: as §1
[15] = system: M14; test: Cytotoxicity against human M14 cells after 48 hrs by SRB assay; conditions: M14, 48 h; procedure, shortened: as §3
[16] = Cytotoxicity against human EKVX cells after 48 hrs by SRB assay; procedure, shortened: as §3
[17] = system: LOX IMVI; test: Cytotoxicity against human LOXIMVI cells after 48 hrs by SRB assay; conditions: for CC50: read-out: LC50 (the source's name); procedure, shortened: as §3
[18] = system: MCF7; test: Cytotoxicity against human MCF7 cells after 48 hrs by SRB assay; conditions: MCF7, 48 h; procedure, shortened: as §3
[19] = Cytotoxicity against human breast cancer cells assessed as growth inhibition after 48 hrs by SRB assay; conditions: Cancer cell lines; procedure, shortened: as §1
[20] = system: NCI-H522; test: Cytotoxicity against human NCI-H522 cells after 48 hrs by SRB assay; conditions: NCI-H522, 48 h; procedure, shortened: as §2
[21] = system: UO-31; test: Cytotoxicity against human UO31 cells after 48 hrs by SRB assay; conditions: UO-31, 48 h; procedure, shortened: as §4
[22] = system: BT-549; test: Cytotoxicity against human BT549 cells after 48 hrs by SRB assay; conditions: BT-549, 48 h; procedure, shortened: as §3
[23] = system: MDA-MB-468; test: Cytotoxicity against human MDA-MB-468 cells after 48 hrs by SRB assay; conditions: MDA-MB-468, 48 h; procedure, shortened: as §2
[24] = system: SN12C; test: Cytotoxicity against human SN12C cells after 48 hrs by SRB assay; conditions: for CC50: read-out: LC50 (the source's name); procedure, shortened: as §2
[25] = system: Malme-3M; test: Cytotoxicity against human MALME-3M cells after 48 hrs by SRB assay; procedure, shortened: as §3
[26] = system: SR; test: Cytotoxicity against human SR cells after 48 hrs by SRB assay; procedure, shortened: as §4
[27] = system: K562; test: Cytotoxicity against human K562 cells after 48 hrs by SRB assay; conditions: K562, 48 h; procedure, shortened: as §3
[28] = Cytotoxicity against human renal cancer cells assessed as growth inhibition after 48 hrs by SRB assay; conditions: Cancer cell lines; procedure, shortened: as §1
[29] = system: SK-MEL-5; test: Cytotoxicity against human SK-MEL-5 cells after 48 hrs by SRB assay; conditions: SK-MEL-5, 48 h; procedure, shortened: as §2
[30] = system: HCC 2998; test: Cytotoxicity against human HCC2998 cells after 48 hrs by SRB assay; conditions: HCC 2998, 48 h; procedure, shortened: as §3
[31] = system: NCI-H23; test: Cytotoxicity against human NCI-H23 cells after 48 hrs by SRB assay; conditions: NCI-H23, 48 h; procedure, shortened: as §2
[32] = system: RXF 393; test: Cytotoxicity against human RXF393 cells after 48 hrs by SRB assay; conditions: RXF 393, 48 h; procedure, shortened: as §2

O=C1c2ccccc2C(=O)c2c1cc(Sc1ccc(F)cc1F)c1nsnc21
GI50 [1]: 2.16 µM
GI50 [2]: 1.2 µM
LC50 (concentration killing 50% of cells) [2]: 12.9 µM
TGI [2]: 3.61 µM
GI50 [3]: 1.85 µM
LC50 [3]: 7.14 µM
TGI [3]: 3.63 µM
GI50 [4]: 1.9 µM
LC50 [4]: 9.94 µM
TGI [4]: 4.35 µM
GI50 [5]: 7.43 µM
GI50 [6]: 1.73 µM
LC50 [6]: 12.9 µM
TGI [6]: 4.37 µM
GI50 [7]: 25.9 µM
LC50 (concentration killing 50% of cells) [7]: > 100 µM
TGI [7]: > 100 µM
GI50 [8]: 14.9 µM
LC50 (concentration killing 50% of cells) [8]: > 100 µM
TGI [8]: 42.4 µM
GI50 [9]: 0.7 µM
LC50 [9]: 57.8 µM
TGI [9]: 6.35 µM
GI50 [10]: 4.13 µM
GI50 [11]: 2.81 µM
LC50 [11]: > 100 µM
TGI [11]: > 100 µM
GI50 [12]: 3.99 µM
LC50 (50% lethal concentration) [12]: 69.5 µM
TGI [12]: 16.3 µM
GI50 [13]: 2.84 µM
LC50 [13]: 50 µM
TGI [13]: 12.9 µM
GI50 [14]: 19 µM
GI50 [15]: 3.72 µM
LC50 [15]: 43 µM
TGI [15]: 15.8 µM
GI50 [16]: 20.8 µM
LC50 [16]: > 100 µM
TGI [16]: 66.5 µM
GI50 [17]: 1.21 µM
TGI [17]: 2.64 µM
CC50 [17]: 5.77 µM
GI50 [18]: 1.31 µM
LC50 (concentration killing 50% of cells) [18]: 7.39 µM
TGI [18]: 3.11 µM
GI50 [19]: 1.77 µM
GI50 [20]: 3.76 µM
LC50 (concentration giving 50% net cell kill) [20]: 37.1 µM
TGI [20]: 12.4 µM
GI50 [21]: 3.03 µM
LC50 [21]: 42.6 µM
TGI [21]: 15 µM
GI50 [22]: 3.99 µM
LC50 [22]: 43 µM
TGI [22]: 17.2 µM
GI50 [23]: 0.45 µM
LC50 [23]: 4.19 µM
TGI [23]: 1.52 µM
GI50 [24]: 1.64 µM
TGI [24]: 4.96 µM
CC50 [24]: 19.4 µM
GI50 [25]: 3.26 µM
LC50 [25]: 41.7 µM
TGI [25]: 8.65 µM
GI50 [26]: 2.97 µM
LC50 [26]: 52.7 µM
TGI [26]: 9.06 µM
GI50 [27]: 3.32 µM
LC50 [27]: 68.4 µM
TGI [27]: 11.8 µM
GI50 [28]: 2.53 µM
GI50 [29]: 1.41 µM
LC50 [29]: 5.72 µM
TGI [29]: 2.84 µM
GI50 [30]: 11.3 µM
LC50 [30]: 56.4 µM
TGI [30]: 25.3 µM
GI50 [31]: 1.88 µM
LC50 [31]: 43.1 µM
TGI [31]: 6.99 µM
GI50 [32]: 2.02 µM
LC50 (concentration killing 50% of cells) [32]: 6.67 µM
TGI [32]: 3.69 µM

O=C1c2ccccc2C(=O)c2c1cc(Sc1ccccc1Br)c1nsnc21
GI50 [1]: 12.8 µM
GI50 [2]: 7.52 µM
LC50 (concentration killing 50% of cells) [2]: > 50 µM
TGI [2]: 37.3 µM
GI50 [3]: 12.8 µM
LC50 [3]: > 50 µM
TGI [3]: 32.5 µM
GI50 [4]: 10.9 µM
LC50 [4]: > 50 µM
TGI [4]: 31.7 µM
GI50 [5]: 21.4 µM
GI50 [6]: 12 µM
LC50 [6]: > 50 µM
TGI [6]: 40.8 µM
GI50 [7]: 36.1 µM
LC50 (concentration killing 50% of cells) [7]: > 50 µM
TGI [7]: > 50 µM
GI50 [8]: > 50 µM
LC50 (concentration killing 50% of cells) [8]: > 50 µM
TGI [8]: > 50 µM
GI50 [9]: 4.88 µM
LC50 [9]: > 50 µM
TGI [9]: > 50 µM
GI50 [10]: 18.2 µM
GI50 [11]: 17.8 µM
LC50 [11]: > 50 µM
TGI [11]: > 50 µM
GI50 [12]: 23.6 µM
LC50 (50% lethal concentration) [12]: > 50 µM
TGI [12]: > 50 µM
GI50 [13]: 12.3 µM
LC50 [13]: > 50 µM
TGI [13]: > 50 µM
GI50 [14]: 19.3 µM
GI50 [15]: 17.4 µM
LC50 [15]: > 50 µM
TGI [15]: > 50 µM
GI50 [16]: > 50 µM
LC50 [16]: > 50 µM
TGI [16]: > 50 µM
GI50 [17]: 12.6 µM
TGI [17]: > 50 µM
CC50 [17]: > 50 µM
GI50 [18]: 7.28 µM
LC50 (concentration killing 50% of cells) [18]: 37.8 µM
TGI [18]: 16.6 µM
GI50 [19]: 9.62 µM
GI50 [20]: 14.9 µM
LC50 (concentration giving 50% net cell kill) [20]: > 50 µM
TGI [20]: > 50 µM
GI50 [21]: 14.9 µM
LC50 [21]: > 50 µM
TGI [21]: > 50 µM
GI50 [22]: 20.5 µM
LC50 [22]: > 50 µM
TGI [22]: > 50 µM
GI50 [23]: 0.95 µM
LC50 [23]: 4.2 µM
TGI [23]: 2 µM
GI50 [24]: 10.5 µM
TGI [24]: 39.7 µM
CC50 [24]: > 50 µM
GI50 [25]: 16.8 µM
LC50 [25]: > 50 µM
TGI [25]: 40.2 µM
GI50 [26]: 17 µM
LC50 [26]: > 50 µM
TGI [26]: > 50 µM
GI50 [27]: 18.5 µM
LC50 [27]: > 50 µM
TGI [27]: > 50 µM
GI50 [28]: 14.5 µM
GI50 [29]: 5.08 µM
LC50 [29]: 24.3 µM
TGI [29]: 11.1 µM
GI50 [30]: > 50 µM
LC50 [30]: > 50 µM
TGI [30]: > 50 µM
GI50 [31]: 13.5 µM
LC50 [31]: > 50 µM
TGI [31]: > 50 µM
GI50 [32]: 9.14 µM
LC50 (concentration killing 50% of cells) [32]: 42.2 µM
TGI [32]: 19.6 µM
